# rRNA inh HTS: inhibitors of bacterial rRNA selective over humanized ribosomes; E. coli WT GFP vs humanized-ribosome RFP mutants, fluorescence, 24 h; stronger effect = lower value; DMSO median 0, no signal -100; GFP signal change (wild-type ribosome), % (test concentration not listed); actives 1.6% (n = 350,000);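 active = significant combined selectivity score with lowered wild-type GFP, culture density cut under 30%, mutant RFP and density less affected; inactive = any of these conditions unmet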
# F508del corr: correctors of CFTR F508del function in bronchial epithelial cells; CFBE cells, YFP halide quenching; stimulated with forskolin plus potentiator P3; % fluorescence drop versus neutral controls; activity (quench increase), % at 7.58 µM; actives 0.36% (n = 350,000);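 active = mean added fluorescence quench of at least 8% versus neutral control, with both replicates also reaching 8%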;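 also: cells transiently co-express mutant CFTR-F508del with the halide-sensitive YFP; corrector assay measuring rescue of mutant channel to the surface after 24 h compound exposure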
# ERAP1 inh: inhibitors of human ERAP1 aminopeptidase. actives 0.15% (n = 340,000). inhibition, % at 10.7 µM. recombinant ERAP1, Leu-AMC fluorescence, 60 min. Q9NZ08;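 active = mean replicate inhibition of at least 30%, or all replicates individually reaching that 30% level; inactive = mean below 30% and not every replicate reaching it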
# SIRT5 block: inhibitors of human sirtuin-5 desuccinylase; Q9NXA8; Purified SirT5, succinyl-peptide AMC, trypsin-coupled fluorescence; inhibition, % at 15 µM; actives 1.1% (n = 330,000); in the data active = inhibition above about 15%
# Target sequence (Q9NXA8 whole entry, looked up): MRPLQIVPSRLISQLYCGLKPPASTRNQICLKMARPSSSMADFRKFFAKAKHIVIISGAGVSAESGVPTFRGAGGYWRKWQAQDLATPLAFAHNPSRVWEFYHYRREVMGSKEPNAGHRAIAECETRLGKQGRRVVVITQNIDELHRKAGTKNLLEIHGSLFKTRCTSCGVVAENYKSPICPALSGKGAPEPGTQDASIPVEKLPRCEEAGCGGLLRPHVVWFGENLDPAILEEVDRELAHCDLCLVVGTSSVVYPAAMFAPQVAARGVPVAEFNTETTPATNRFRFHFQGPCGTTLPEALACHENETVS
# S100A4 MyoIIA: S100A4-myosin IIA interaction inhibition; P26447; S100A4/TAMRA-MyoIIA peptide fluorescence polarization; inhibition, % at 10.7 µM; actives 0.14% (n = 360,000); AID 652163;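 active = mean inhibition of at least 70% across replicates, with every replicate also reaching that level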
# Target sequence (P26447 whole entry, looked up): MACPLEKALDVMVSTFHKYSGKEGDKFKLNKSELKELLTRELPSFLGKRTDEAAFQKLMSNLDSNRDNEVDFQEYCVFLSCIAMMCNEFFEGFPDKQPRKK
#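 Material: human S100A4 monomer with TAMRA-labelled myosin IIA peptide; buffer or medium: HEPES pH 7.2 with CaCl2, KCl, NaCl, DTT, Triton; compound dosing: one concentration per compound; schedule: 5 min incubation before reading; benchmarks: neutral control DMSO, positive control TFP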
# A number is an active result; . = inactive; / = not tested or not shown. Shown are actives, neighbours in structure and some others; about 3.1% of the full set was active somewhere.
SMILES,rRNA inh HTS,F508del corr,ERAP1 inh,SIRT5 block,S100A4 MyoIIA
CC12CCC(CC1O)C2C(=O)O (stereo not given),.,8.2,.,/,.
O=C(Nc1ccccc1)N1CCCCN2[C@H](CO)[C@H](c3ccc(C#Cc4ccccn4)cc3)[C@H]2C1,.,.,.,.,91
COc1ccc(/C=C/C(=O)NCCNC(=O)c2ccccc2)cc1OC,-22,.,.,.,.
CC(C)NC(=O)C1C(c2ccc(C(F)(F)F)cc2)=Nc2ccccc2N1C(=O)c1ccco1 (stereo not given),.,.,43.6,/,.
CCC(=O)Nc1ccc2c(c1)OC[C@H](C)N(CCc1ccccc1)C[C@@H](C)[C@H](OC)CN(C)C2=O,.,.,/,.,.
C[C@@H]1CN([C@@H](C)CO)C(=O)c2cc(NS(=O)(=O)c3ccccc3)ccc2O[C@@H](C)CCCCO[C@@H]1CN(C)S(=O)(=O)c1ccc(Cl)cc1,.,.,.,.,.
C[C@@H]1CN([C@@H](C)CO)C(=O)c2cc(C#CCN(C)C)cnc2O[C@@H]1CN(C)C(=O)c1cnccn1,.,.,/,.,.
C[C@@H]1CN([C@@H](C)CO)C(=O)c2cc(N(C)C)ccc2O[C@H]1CN(C)C(=O)NC1CCCCC1,.,.,.,.,.
Fc1ccc(Cn2cc(C(=S)N3CCOCC3)c3ccccc32)cc1,-26,.,.,.,.
CCCCN1C(=O)CC(C(=O)OCC)=C1C,.,11,.,.,.
COC(=O)[C@]1(C)CCC[C@@]2(C)C3CC[C@]4(OC(C)=O)C[C@@]3(CCC21)CC4=O (stereo not given in full),.,.,.,/,.
CNCCC1Sc2ccccc2Oc2ccccc21 (stereo not given),.,.,.,.,.
COc1ccc(CN(C)C[C@H]2OCCCC[C@@H](C)Oc3ccc(NC(=O)NC4CCCCC4)cc3C(=O)N([C@H](C)CO)C[C@H]2C)cc1,.,.,.,19,.
COc1ccc2c3c([nH]c2c1)[C@@H](CO)N(S(=O)(=O)c1cn(C)cn1)CC31CCN(CC2CCCCC2)CC1,.,8.6,.,.,.
O=C(N/N=C/c1c[nH]c2ccccc12)c1cc(-c2ccccc2)n[nH]1,-34,.,.,.,.
CCN1CCN(C(=O)CN(CC)S(=O)(=O)c2ccc3ccccc3c2)CC1,.,.,.,23.2,.
O=C(c1ccc2ccccc2c1)N1CCN(Cc2ccccc2)CC1,.,11,.,.,.
c1ccc(CN2CCN(C(c3ccccc3)c3ccccc3)CC2)cc1,-24,.,.,.,.
C/C=C/C(=O)OCC(=O)Nc1cc(OC)c([N+](=O)[O-])cc1C,.,.,.,.,.
Cc1csc(NC(=O)c2cc3ccccc3o2)n1,.,.,.,.,.
COc1ccc2c3c([nH]c2c1)[C@H](CO)N(Cc1cc(F)ccc1F)CC31CN(C)C1,.,.,40,.,.
Cc1ccc(S(=O)(=O)N2CCC(C(=O)N3CCC(C(=O)NCC4CCCO4)CC3)CC2)cc1 (stereo not given),.,.,.,.,.
C[C@@H]1CCCCO[C@@H](CN(C)C(=O)Nc2cccc3ccccc23)[C@@H](C)CN([C@H](C)CO)C(=O)c2cc(NC(=O)Nc3ccc4c(c3)OCO4)ccc2O1,.,.,.,.,.
COc1cccc(C2CC(=O)Nc3cc4c(cc32)OCCO4)c1OC(C)C (stereo not given),.,.,.,.,.
Cc1ccc(C2C(C#N)=C3N=C(N)c4ccccc4N3C3=C2C(=O)CCC3)cc1 (stereo not given),.,.,.,.,.
SMILES,rRNA inh HTS,F508del corr,ERAP1 inh,SIRT5 block,S100A4 MyoIIA
CN(C)C(=O)C[C@@H]1CC[C@H]2[C@@H](COc3ccc(NC(=O)c4ccc(F)c(F)c4)cc3C(=O)N2C)O1,.,.,.,.,.
O=C(C[C@@H]1CC[C@H](NC(=O)c2ccccn2)[C@H](CO)O1)NCc1cc(F)cc(F)c1,.,.,.,.,.
O=C(Cc1ccccc1)N1CCCC(c2nc(-c3ccc(S(=O)(=O)N4CCCC4)cc3)no2)C1 (stereo not given),-25.5,.,.,.,.
Cc1ccc(/C=N/NC(=O)CNC(=O)COc2ccccc2)cc1,.,/,.,.,.
CCC(=O)N1[C@@H]2c3ccc(C4=CCCC4)c(=O)n3C[C@@H]2[C@@H](CO)[C@@H]1C(=O)NCc1ccccc1,.,.,.,.,.
COC(=O)c1ccc(COC(=O)[C@@H]2CC(O)CN2S(=O)(=O)c2ccccc2[N+](=O)[O-])cc1 (stereo not given in full),-17.4,.,.,.,.
O=C(COc1ccc(Cl)cc1Cl)N/N=C/c1ccc[nH]1,-22,.,.,.,.
Cc1ccc(-c2[nH]c(-c3ccc(C(=O)O)cc3)nc2-c2ccccc2)cc1,.,/,.,/,.
Cc1ccccc1CNC(=O)Cn1ccc2cc(S(=O)(=O)N3CCCCCC3)ccc21,.,.,.,19,.
Cc1ccc(NC(=O)CN2CCOCC2)cc1Cl,.,.,.,25,.
Cc1ccc(C)c(NC(=O)CCC(=O)N/N=C/c2cc([N+](=O)[O-])ccc2O)c1,.,9.9,.,.,.
O=C(COc1cccc2ccccc12)N1CCN(c2ccccn2)CC1,.,.,.,17.8,.
Cc1noc(C)c1COc1ccc(C(=O)N2CCN(S(=O)(=O)c3ccc(F)cc3)CC2)cc1,.,25.6,.,.,.
O=C(Cc1ccncc1)NCC[C@H]1CC[C@H](NC(=O)C2CCCCC2)[C@H](CO)O1,.,.,.,.,.
COc1ccccc1NC(=O)N[C@H]1CC[C@H](CC(=O)N[C@@H](C)c2ccccc2)O[C@@H]1CO,.,.,.,.,.
COc1ccc(NC(=O)N(C)C[C@H]2OCCCC[C@@H](C)Oc3ccc(NC(=O)Nc4ccc(F)cc4)cc3C(=O)N([C@H](C)CO)C[C@H]2C)cc1,.,.,.,.,.
C[C@@H]1CN([C@@H](C)CO)C(=O)c2cc(C#CC3CCCC3)cnc2O[C@H]1CN(C)C(=O)c1ccncc1,.,.,.,.,.
COc1ccc(/C=C2\SC(=O)N(CCNC(=O)C3=COCCO3)C2=O)cc1,.,8.0,.,.,.
COCC(=O)N1CC2(C1)[C@@H](c1ccc(-c3ccc(F)cc3)cc1)[C@@H](CO)N2C(=O)C1CC1,.,.,.,.,.
Cc1cnc(C(=O)OCC(=O)c2ccccc2)cn1,.,.,.,.,94
CN(C)CC(=O)Nc1ccc2c(c1)[C@H]1C[C@H](CC(=O)N3CCCCC3)O[C@H](CO)[C@H]1O2,.,.,.,.,.
O=C(NC(Cc1ccccc1)C(=O)NC1CC1)OCc1ccccc1 (stereo not given),.,.,.,.,.
